The nature of series [1]: folding enthalpy; higher = less favourable; fluorescence melt of hairpins on a sequencing array, two-state fit. The following applies: sodium 0.088 M. The procedure, abridged:
(§1)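 To match UV melts, fitted temperatures were raised by 9.35 °C. These fits were bootstrapped two-state models that gave melting temperature and folding enthalpy, combined by inverse variance over four replicates. The input was normalised Cy3 fluorescence of library hairpins with annealed Cy3 and quencher oligos on a sequenced MiSeq flow cell, imaged in 50 mM Na-HEPES pH 8.0, 25 mM NaCl in 2.5 °C steps up to 60 °C.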

Series [2] is described as follows: melting temperature; fluorescence melt of hairpins on a sequencing array, two-state fit, raised by 9.35 °C to match UV melts. Conditions: sodium 0.088 M. In outline: as §1

On to GTAGTCGAAAGACTCTAC ((((((....)))..))), for which, in series [1], the folding enthalpy is -12.8 kcal/mol. Moreover, the Tm in series [2] is 36.2 °C.
For GCCACGCGAAAGCCTGGC ((((.((....)).)))) the same measures were -30.4 kcal/mol and 59.6 °C.
The corresponding values for GACCACGAAAGTGACGTC ((((((....)))..))) are -16.5 kcal/mol and 37.5 °C.
As to GAGGACGAAAGTCCCCTC ((((((....)))..))), in series [1], the folding enthalpy is -10.3 kcal/mol. Also, the Tm in series [2] came out at 42.7 °C.
For GAGCACGAAAGTGCGCTC ((((((....)))..))) the same measures were -12.5 kcal/mol and 67.2 °C.
Take GATCACGAAAGTGGTATC ((((((....)))..))): the folding enthalpy in series [1] is -13.5 kcal/mol. For the same sequence, in series [2], the Tm came out at 34.1 °C.
The corresponding values for GGGCATCCGAAAGGACCC (((..(((....)))))) are -18.3 kcal/mol and 38.6 °C.
The corresponding values for GATCGTGGCACGATC ((((((...)))))) are -45.8 kcal/mol and 59.8 °C.
On to GCAACCGCGAAAGCGTGC (((..(((....)))))), for which, in series [1], the folding enthalpy was -14.3 kcal/mol. In addition, the Tm in series [2] came out at 44.7 °C.
As for GTGTCTGGAAACAAACAC ((((.((....)).)))), the folding enthalpy in series [1] was -21.6 kcal/mol. The Tm in series [2] is 33.2 °C.
As to GGTGGCGAAAGCCAACC ((((((....))).))), the folding enthalpy in series [1] is -16.9 kcal/mol. The Tm in series [2] is 64.5 °C.
Consider GGTATCGAAAGATGTACC ((((((....)))..))), for which the folding enthalpy in series [1] is -23.2 kcal/mol. Besides, the Tm in series [2] came to 32.5 °C.
The corresponding values for GACTTCGCGAAAGCGGTC (((..(((....)))))) are -7.56 kcal/mol and 35.1 °C.
As for GATCTTAGGCAAGATC ((((((....)))))), the folding enthalpy in series [1] is -27.9 kcal/mol. Further, in series [2], the Tm is 42.8 °C.
Regarding GCGAACGAAAGTTTACGC ((((((....)))..))), the folding enthalpy in series [1] is -21.2 kcal/mol. Further, the Tm in series [2] was found to be 43 °C.
For GATCCAGCCGTGGATC ((((((....)))))) the same measures were -41.2 kcal/mol and 52.8 °C.
Turning to GATCGCATCGGCGATC ((((((....)))))), in series [1], the folding enthalpy is -33.6 kcal/mol. Also, in series [2], the Tm was 68.8 °C.
In the case of GTTCACGAAAGTGGAAC ((((((....))).))), the folding enthalpy in series [1] is -19.1 kcal/mol. For the same sequence, the Tm in series [2] amounted to 45.4 °C.
For the sequence GCAAACGAAAGTTGCTGC ((((((....)))..))), in series [1], the folding enthalpy was -22.2 kcal/mol. For the same sequence, in series [2], the Tm was 54.1 °C.
As to GCAGCATCGAAAGATTGC (((..(((....)))))), the folding enthalpy in series [1] is -16.9 kcal/mol. In series [2], the Tm worked out at 33.9 °C.
The corresponding values for GCCACCGAAAGGTGAGGC ((((((....)))..))) are -14.1 kcal/mol and 54.9 °C.
Turning to GATCCCGAAAGGGGTATC ((((((....)))..))), the folding enthalpy in series [1] is -11.8 kcal/mol. Moreover, the Tm in series [2] stood at 35.7 °C.
Turning to GCAGCAGGAAACTGCCAC (..((((....))))..), the folding enthalpy in series [1] is -11 kcal/mol. For the same sequence, the Tm in series [2] stood at 31.6 °C.
GTTCGCGAAAGCGTAAAC ((((((....)))..))): in series [1], the folding enthalpy was -10.3 kcal/mol. The Tm in series [2] was 31.9 °C.
The corresponding values for GTGCAGCGAAAGCTCCAC (((.(((....))).))) are -21.8 kcal/mol and 44.7 °C.
Consider GTCGACGAAAGTCTTGAC ((((((....)))..))), for which, in series [1], the folding enthalpy is -15.4 kcal/mol. Besides, the Tm in series [2] was found to be 36.2 °C.
Take GATCTCCGGCGAGATC ((((((....)))))): the folding enthalpy in series [1] is -27.1 kcal/mol. Further, in series [2], the Tm was determined as 50.7 °C.
Regarding GATCACTACAGTGATC ((((((....)))))), in series [1], the folding enthalpy was -40.5 kcal/mol. Also, the Tm in series [2] is 60.6 °C.
For GATCTTGTGTAAGATC ((((((....)))))) the same measures were -34.6 kcal/mol and 43.6 °C.
For GCGCCGCGAAAGCGATGC ((..(((....)))..)) the same measures were -19.4 kcal/mol and 60.8 °C.
The corresponding values for GAGAACGAAAGTTGCTC ((((((....))).))) are -15.7 kcal/mol and 33.6 °C.
Consider GATCATGATCATGATC ((((((....)))))), for which the folding enthalpy in series [1] is -52.3 kcal/mol. Besides, in series [2], the Tm turned out to be 51.4 °C.
In the case of GATCCATTCTGGATC ((((((...)))))), in series [1], the folding enthalpy was -33.2 kcal/mol. In addition, the Tm in series [2] came to 54.3 °C.
For the sequence GGATGCGAAAGCATATCC ((((((....)))..))), the folding enthalpy in series [1] was -14.9 kcal/mol. Besides, in series [2], the Tm worked out at 43.8 °C.
The corresponding values for GATCCCTCAGGGATC ((((((...)))))) are -37.2 kcal/mol and 65 °C.
The corresponding values for GACAACGAAAGTTTTGTC ((((((....)))..))) are -24.7 kcal/mol and 31.8 °C.
Regarding GGAGACGAAAGTCGATCC ((((((....)))..))), in series [1], the folding enthalpy was -13 kcal/mol. Further, the Tm in series [2] stood at 44 °C.

For the origin of these results see the array DNA melting data of Ke et al. (doi:10.1101/2024.01.08.574731).
